“Also recorded” adds a separate entry of the source.
Columns and labels:
[1] = Fluorescence characterization; type: physicochemical; details: for Fluorescence emission intensity (in words): Figure 2, Appendix
How it was run: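 Test compound was dissolved at 10 mM in buffer (12.5 mM MgCl2, 100 mM NaCl, 75 mM Tris/HCl, pH 7.4). Absorption and emission spectra were recorded on a fluorometer at room temperature. Emission spectra used 405 nm excitation.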

[2] = molecular target: human histamine H3 receptor (Homo sapiens, UniProt Q9Y5N1); assay: [3H]Nα-methylhistamine competition binding assay, membranes of HEK-293 cells; details: for Selectivity for hH3R over hH1R and hH4R (in words): comparison of Ki values of Table 1
How it was run: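 Membranes came from HEK-293 cells stably expressing recombinant hH3R, with protein measured by Bradford. They were incubated with 2 nM [3H]Nα-methylhistamine and test compound from 0.01 nM to 100 μM at seven concentrations. Non-specific binding was defined with 10 μM pitolisant. Values are means of at least three independent experiments, each in triplicate.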

Chain of human histamine H3 receptor (Q9Y5N1 whole entry): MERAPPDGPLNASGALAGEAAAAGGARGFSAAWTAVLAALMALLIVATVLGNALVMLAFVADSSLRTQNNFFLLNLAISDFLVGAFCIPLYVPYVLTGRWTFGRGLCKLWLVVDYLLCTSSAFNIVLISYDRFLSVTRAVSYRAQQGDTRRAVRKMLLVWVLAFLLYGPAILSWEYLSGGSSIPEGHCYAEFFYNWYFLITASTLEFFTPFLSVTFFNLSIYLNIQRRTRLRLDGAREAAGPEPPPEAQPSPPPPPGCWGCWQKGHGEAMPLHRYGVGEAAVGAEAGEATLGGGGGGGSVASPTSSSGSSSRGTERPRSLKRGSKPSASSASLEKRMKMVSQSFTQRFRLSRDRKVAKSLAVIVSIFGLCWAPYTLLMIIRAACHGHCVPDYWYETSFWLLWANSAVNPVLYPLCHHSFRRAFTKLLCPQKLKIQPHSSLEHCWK

Area of the fluorescence spectrum of emission [1]	Affinity at the human histamine H3 receptor (in words) [2]	SMILES	Selectivity for hH3R over hH1R and hH4R (in words) [2]	Fluorescence emission intensity (in words) [1]
yellow area	–	CN(C)c1ccc(/C=C2\CCc3cc(OCCCN4CCCCC4)ccc3C2=O)cc1 [Compound 3, (E)-2-(4-(Dimethylamino)benzylidene)-6-(3-(piperidin-1-yl)propoxy)-1-tetralone]	–	–
yellow area	–	CN(C)c1ccc(/C=C2\CCc3ccc(OCCCN4CCCCC4)cc3C2=O)cc1 [Compound 4, (E)-2-(4-(Dimethylamino)benzylidene)-7-(3-(piperidin-1-yl)propoxy)-1-tetralone]	–	–
–	–	CN(C)c1ccc(/C=C/C=C2\CCc3cc(OCCCN4CCCCC4)ccc3C2=O)cc1 [Compound 5, (E)-2-((E)-3-(4-(Dimethylamino)phenyl)allylidene)-6-(3-(piperidin-1-yl)propoxy)-1-tetralone]	less selective chalcone; also recorded: not as selective as compound 9	emits more intensive
–	–	O=C1CCCc2ccc(OCc3ccc(OCCCN4CCCCC4)cc3)cc21 [Compound 8, 7-(4-(3-(Piperidin-1-yl)propoxy)benzyloxy)-1-tetralone]	one of the highest selectivity	–
yellow area	highest affinity	CN(C)c1ccc(/C=C2\CCc3cc(OCc4ccc(OCCCN5CCCCC5)cc4)ccc3C2=O)cc1 [Compound 9, (E)-2-(4-(Dimethylamino)benzylidene)-6-(4-(3-(piperidin-1-yl)propoxy)benzyloxy)-1-tetralone]	most selective compound in the fluorescent chalcone series; also recorded: most human histamine H3 receptor selective	most intense compound; also recorded: highest intensity of all synthesized compounds
yellow area	–	CN(C)c1ccc(/C=C2\CCc3ccc(OCc4ccc(OCCCN5CCCCC5)cc4)cc3C2=O)cc1 [Compound 10, (E)-2-(4-(Dimethylamino)benzylidene)-7-(4-(3-(piperidin-1-yl)propoxy)benzyloxy)-1-tetralone]	–	–

Source: PMC3312100 (Frontiers in Systems Neuroscience, 2012)
